Data published in ChEMBL document CHEMBL1909628, “Discovery of 6-substituted indole-3-glyoxylamides as lead antiprion agents with enhanced cell line activity, improved microsomal stability and low toxicity” (Eur J Med Chem, 2011).

Columns and labels:
[1] = Metabolic stability in mouse liver microsomes assessed as compound remaining after 30 mins by HPLC analysis; assay type: ADME, Microsome; conditions: read-out: Stability
Outline: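 Mouse liver microsomes (0.5 mg/mL stock) in 0.2 M potassium phosphate pH 7.0 with DL-isocitrate, MgCl2 and isocitrate dehydrogenase. Preincubated 5 min at 37 °C, then started with NADPH. Sampled at t=0 and after 30 min at 37 °C, quenched in ice-cold acetonitrile with internal standard. Analysed by C18 HPLC, UV at 267 nm, in triplicate.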

[2] = Cytotoxicity against mouse SMB.s15 cells at 20 uM after 5 days by MTT assay; assay type: cell-based; conditions: smb.s15, 120 h
Outline: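 SMB.s15 cells at 12,000 cells/well, exposed to compound for 5 days at 37 °C (DMSO stock diluted via HBSS into medium). Viability measured by MTT assay per the reagent's standard protocol.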

ScN2a = test: Cytotoxicity against mouse ScN2a cells up to 32 uM; assay type: cell-based
Outline: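 ScN2a cells seeded separately in 96-well plates. Calcein cell viability assay run in parallel with the ELISA screen, up to 32 uM maximum.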

[3] = Antiprion activity against PrPsc infected in mouse ScN2a cells assessed as complete clearance of PrPSc after 5 days by ELISA; assay type: cell-based; conditions: 120 h
Outline: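 ScN2a cells (N2a infected with RML prion strain) seeded at 4×10^5 cells/well in MEM with 10% FBS, GlutaMax, geneticin. Compound added 4 h after seeding, 0.5% final DMSO, 5 days at 37 °C. Lysates captured on D18 Fab-coated ELISA plates overnight at 4 °C, HRP-D13 detection, ABTS, absorbance at 405 nm. Dose-response curves from three independent experiments.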

[4] = Antiprion activity against PrPsc infected in mouse SMB.s15 cells assessed as complete clearance of PrPSc after 5 days by dot blot analysis; assay type: cell-based; conditions: SMB.s15, 120 h
Outline: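 SMB.s15 cells (scrapie-infected, mesodermal origin) in Medium 199 with 10% newborn calf and 5% fetal calf serum, seeded at 12,000 cells/well, 24 h attachment. Compound added from DMSO stock via HBSS dilution, 5 days at 37 °C. Lysates dot-blotted, proteinase K digestion (1 h, 37 °C), guanidine thiocyanate, anti-PrP 6H4 mAb, ECL. Triplicate, PrPSc relative to DMSO-only control.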

[5] = (§1) Toxicity in zebrafish assessed as organism survival at 5 uM treated at 48 hrs post-fertilization measured after 3 days; assay type: organism-based, Danio rerio; conditions: in vivo
Outline: (§2)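 AB wild-type zebrafish embryos dechorionated with pronase at 48 hpf, 3 per well in methylene blue-free E3 medium. Dosed at 5 uM from 10 mM DMSO stocks (1% v/v DMSO). Kept at 28 °C for 72 h without food; survival scored at day 5 versus vehicle controls. Two experiments, each in triplicate.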

Danio rerio = species: Danio rerio; test: as §1; assay type: organism-based; conditions: in vivo, 72 h, 5 µM; outline: as §2
[6] = Toxicity in zebrafish assessed as mortality rate at 5 uM measured after 72 hrs; assay type: organism-based, Danio rerio; conditions: in vivo, read-out: Activity; outline: as §2

O=C(Nc1ccc(-n2cccn2)cc1)C(=O)c1c[nH]c2cc(Cl)ccc12
remaining at 0.5 h [1]: 96.7% | Activity [2]: Non-toxic | Activity (ScN2a): Non-toxic | EC50 [3]: 175 nM | EC50 [4]: 6.1 nM | survival at 72 h, 5 µM [5]: 100%

O=C(Nc1ccc(-n2cccc2)cc1)C(=O)c1c[nH]c2cc(Cl)ccc12
Activity [2]: Non-toxic | Activity (ScN2a): Non-toxic | EC50 [4]: 17 nM | Activity (Danio rerio): Toxic

Cc1cccc2c(C(=O)C(=O)Nc3ccc(N4CCOCC4)cc3)c[nH]c12
Activity [2]: Non-toxic | Activity (ScN2a): Non-toxic | mortality at 72 h, 5 µM [6]: 20% | EC50 [4]: 16 nM | survival at 72 h, 5 µM [5]: 100%

COc1ccc(NC(=O)C(=O)c2c[nH]c3cccc(C)c23)cc1
Activity [2]: Non-toxic | Activity (ScN2a): Non-toxic | EC50 [4]: 2360 nM | survival at 72 h, 5 µM [5]: 100%

Cc1ccc2c(C(=O)C(=O)Nc3ccccc3)c[nH]c2c1
Activity [2]: Non-toxic | Activity (ScN2a): Non-toxic | EC50 [4]: 44 nM | survival at 72 h, 5 µM [5]: 100%

O=C(Nc1ccc(N2CCOCC2)cc1)C(=O)c1c[nH]c2ccc(Cl)cc12
Activity [2]: Non-toxic | Activity (ScN2a): Non-toxic | mortality at 72 h, 5 µM [6]: 20% | EC50 [4]: 69 nM | Activity (Danio rerio): Toxic

COc1ccc(NC(=O)C(=O)c2c[nH]c3cc(F)ccc23)cc1
remaining at 0.5 h [1]: 74.6% | Activity [2]: Non-toxic | Activity (ScN2a): Non-toxic | EC50 [4]: 13 nM | survival at 72 h, 5 µM [5]: 100%

COc1ccc(NC(=O)C(=O)c2c[nH]c3ccc(Cl)cc23)cc1
Activity [2]: Non-toxic | Activity (ScN2a): Non-toxic | EC50 [4]: 470 nM | Activity (Danio rerio): Toxic

COc1ccc(NC(=O)C(=O)c2c[nH]c3cc(Cl)ccc23)cc1
remaining at 0.5 h [1]: 87.3% | Activity [2]: Non-toxic | Activity (ScN2a): Non-toxic | EC50 [4]: 9.9 nM | Activity (Danio rerio): Toxic

O=C(Nc1ccc(N2CCOCC2)cc1)C(=O)c1c[nH]c2cc(Cl)ccc12
Activity [2]: Non-toxic | Activity (ScN2a): Non-toxic | mortality at 72 h, 5 µM [6]: 20% | EC50 [4]: 7.3 nM

Cc1ccc(NC(=O)C(=O)c2c[nH]c3cc(C)ccc23)cc1
remaining at 0.5 h [1]: 90.2% | Activity [2]: Non-toxic | Activity (ScN2a): Non-toxic | mortality at 72 h, 5 µM [6]: 20% | EC50 [4]: 51 nM | survival at 72 h, 5 µM [5]: 100%

Cc1ccc2[nH]cc(C(=O)C(=O)Nc3ccccc3)c2c1
Activity [2]: Non-toxic | Activity (ScN2a): Non-toxic | EC50 [4]: 11500 nM | survival at 72 h, 5 µM [5]: 100%

O=C(Nc1ccc(-n2cccc2)cc1)C(=O)c1c[nH]c2cc(F)ccc12
Activity [2]: Non-toxic | Activity (ScN2a): Non-toxic | EC50 [4]: 7.7 nM | survival at 72 h, 5 µM [5]: 100%

Cn1cc(C(=O)C(=O)Nc2ccc(-n3cccc3)cc2)c2ccccc21
Activity [2]: Non-toxic | Activity (ScN2a): Non-toxic | EC50 [4]: 170 nM | survival at 72 h, 5 µM [5]: 100%

Cc1ccc(NC(=O)C(=O)c2c[nH]c3cc([N+](=O)[O-])ccc23)cc1
remaining at 0.5 h [1]: 84.8% | Activity [2]: Non-toxic | Activity (ScN2a): Non-toxic | mortality at 72 h, 5 µM [6]: 20% | EC50 [4]: 35 nM | survival at 72 h, 5 µM [5]: 100%

Cc1ccc(NC(=O)C(=O)c2c[nH]c3c(Cl)cccc23)cc1
Activity [2]: Non-toxic | Activity (ScN2a): Non-toxic | mortality at 72 h, 5 µM [6]: 20% | EC50 [3]: 1260 nM | EC50 [4]: 470 nM | survival at 72 h, 5 µM [5]: 100%

COc1ccc(NC(=O)C(=O)c2cn(C)c3ccccc23)cc1
Activity [2]: Non-toxic | Activity (ScN2a): Non-toxic | EC50 [4]: 68 nM | Activity (Danio rerio): Toxic

COc1ccc(NC(=O)C(=O)c2c[nH]c3c(C)cccc23)cc1
Activity [2]: Non-toxic | Activity (ScN2a): Non-toxic | EC50 [4]: 150 nM | survival at 72 h, 5 µM [5]: 100%

COc1ccc(NC(=O)C(=O)c2c[nH]c3cc(C)ccc23)cc1
remaining at 0.5 h [1]: 89.1% | Activity [2]: Non-toxic | Activity (ScN2a): Non-toxic | EC50 [4]: 12 nM | survival at 72 h, 5 µM [5]: 100%

O=C(Nc1ccc(-n2cccn2)cc1)C(=O)c1c[nH]c2cc(F)ccc12
Activity [2]: Non-toxic | Activity (ScN2a): Non-toxic | EC50 [4]: 1.2 nM | Activity (Danio rerio): Toxic
